According to ChEMBL document CHEMBL3792331, “Identification and synthesis of potent and selective pyridyl-isoxazole based agonists of sphingosine-1-phosphate 1 (S1P1)” (Bioorg Med Chem Lett, 2016):
pEC50, pIC50: −log10 of the molar value.

Legend:
[1] = Selectivity index, ratio of EC50 for agonist activity at human S1P3 receptor expressed in EDG3-Ga15-bla HEK293T cell membranes to EC50 for agonist activity at human S1P1 receptor expressed in CHO cell membranes; format: cell-based
How it was run: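 S1P3/S1P1 ratio of GTPγ[35S] EC50s. Membranes from EDG3-Ga15-bla HEK293T (S1P3) or S1P1/CHO cells, […], 0.2 nM final [35S]GTP. HEPES pH 7.5 buffer with MgCl2, NaCl, EGTA, DTT, GDP, BSA and saponin. 45 min at room temperature, filtration read-out. Each EC50 taken at 50% of the compound's own Ymax.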

Rattus norvegicus [2] = assay: Reduction in circulating lymphocytes in Lewis rat at 1 mg/kg, po after 4 hrs; format: functional
How it was run: (§1)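 Healthy Lewis rats dosed orally with test article as solution or suspension in vehicle, or vehicle alone. Blood drawn at 4 h and 24 h. Circulating lymphocyte percentage measured by hematology analyzer, expressed as reduction versus the vehicle group. Group average, n = 3–4.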

Plasma = assay: Ratio of plasma concentration Lewis rat at 1 mg/kg, po after 4 hrs to plasma concentration Lewis rat at 1 mg/kg, po after 24 hrs; format: ADME, organism-based; conditions: in vivo
How it was run: (§2)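 Lewis rats given 1.0 mg/kg orally as solution or suspension in vehicle. Plasma drug concentration measured in blood drawn at 4 h and 24 h; 4 h/24 h ratio taken from these values.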

[3] = molecular target: Sphingosine 1-phosphate receptor 1 (Homo sapiens, UniProt P21453); assay: Agonist activity at human S1P1 receptor expressed in CHO cell membranes assessed as stimulation of [35S]GTPgamma binding incubated for 45 mins by liquid scintillation counting method
Sequence of Sphingosine 1-phosphate receptor 1 (P21453 whole entry): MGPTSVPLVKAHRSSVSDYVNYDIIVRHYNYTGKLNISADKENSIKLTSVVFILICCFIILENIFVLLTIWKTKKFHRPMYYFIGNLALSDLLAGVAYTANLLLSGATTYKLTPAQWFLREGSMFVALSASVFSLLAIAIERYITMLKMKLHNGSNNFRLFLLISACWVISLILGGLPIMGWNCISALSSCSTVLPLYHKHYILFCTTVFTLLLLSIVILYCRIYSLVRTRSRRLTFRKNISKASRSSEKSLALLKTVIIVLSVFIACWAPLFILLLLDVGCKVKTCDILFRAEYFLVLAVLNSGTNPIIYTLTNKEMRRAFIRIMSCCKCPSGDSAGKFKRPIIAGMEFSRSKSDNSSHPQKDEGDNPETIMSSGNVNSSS
How it was run: (§3)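 Membranes from S1P1/CHO cells (S1P1) or EDG3-Ga15-bla HEK293T cells (S1P3), final protein […], with 3-fold compound dilutions. Buffer: 20 mM HEPES pH 7.5, 10 mM MgCl2, 150 mM NaCl, 1 mM EGTA, 1 mM DTT, GDP, 0.1% fatty acid free BSA, saponin. [35S]GTP 0.2 nM final. Room temperature, 45 min. Filtered, washed with water, dried 60 °C. EC50 taken at 50% of each compound's Ymax.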

[4] = molecular target: Sphingosine 1-phosphate receptor 3 (Homo sapiens, UniProt Q99500); assay: Agonist activity at human S1P3 receptor expressed in EDG3-Ga15-bla HEK293T cell membranes assessed as stimulation of [35S]GTPgamma binding incubated for 45 mins by liquid scintillation counting method; design: species or system HEK-293T; how it was run: as §3
Sequence of Sphingosine 1-phosphate receptor 3 (Q99500 whole entry): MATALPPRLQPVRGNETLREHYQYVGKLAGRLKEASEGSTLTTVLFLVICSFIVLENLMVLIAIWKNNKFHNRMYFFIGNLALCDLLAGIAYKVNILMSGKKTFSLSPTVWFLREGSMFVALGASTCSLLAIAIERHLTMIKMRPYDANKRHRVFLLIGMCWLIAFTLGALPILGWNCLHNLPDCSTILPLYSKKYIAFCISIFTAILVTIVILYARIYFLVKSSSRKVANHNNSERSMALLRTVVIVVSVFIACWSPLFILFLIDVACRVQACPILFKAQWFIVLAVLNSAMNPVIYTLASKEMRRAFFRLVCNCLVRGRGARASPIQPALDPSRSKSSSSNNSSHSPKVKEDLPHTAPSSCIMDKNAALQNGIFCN

[5] = Plasma concentration Lewis rat at 1 mg/kg, po after 4 hrs; format: ADME, organism-based; how it was run: as §2
Rattus norvegicus [6] = assay: Reduction in circulating lymphocytes in Lewis rat at 1 mg/kg, po after 24 hrs; format: functional; how it was run: as §1
[7] = Plasma concentration Lewis rat at 1 mg/kg, po after 24 hrs; format: ADME, organism-based; how it was run: as §2
Rattus norvegicus [8] = assay: Reduction in circulating lymphocytes in Lewis rat at 0.3 mg/kg, po after 24 hrs; format: functional; how it was run: as §1
CHO [9] = assay: Selectivity index, ratio of EC50 for agonist activity at human S1P4 receptor to EC50 for agonist activity at human S1P1 receptor expressed in CHO cell membranes; format: cell-based
CHO [10] = assay: Selectivity index, ratio of EC50 for agonist activity at human S1P5 receptor to EC50 for agonist activity at human S1P1 receptor expressed in CHO cell membranes; format: cell-based
[11] = Protein binding in human plasma; format: ADME, cell-free; conditions: read-out: PPB (converted)
[12] = Protein binding in mouse plasma; format: ADME, cell-free; conditions: read-out: PPB (converted)
[13] = Protein binding in rat plasma; format: ADME, cell-free; conditions: read-out: PPB (converted)
[14] = Protein binding in dog plasma; format: ADME, cell-free, Canis lupus familiaris; conditions: read-out: PPB (converted)
[15] = Protein binding in monkey plasma; format: ADME, cell-free, Macaca mulatta; conditions: rhesus monkey, read-out: PPB (converted)
Salmonella typhimurium = assay: Mutagenicity in Salmonella typhimurium; format: toxicity, organism-based; conditions: salmonella enterica subsp. enterica serovar typhimurium
hERG (KCNH2) [16] = molecular target: T1, hERG (KCNH2) (Homo sapiens, UniProt Q12809); assay: Inhibition of human ERG at 10 uM by patch clamp assay
T1 sequence (Q12809 whole entry): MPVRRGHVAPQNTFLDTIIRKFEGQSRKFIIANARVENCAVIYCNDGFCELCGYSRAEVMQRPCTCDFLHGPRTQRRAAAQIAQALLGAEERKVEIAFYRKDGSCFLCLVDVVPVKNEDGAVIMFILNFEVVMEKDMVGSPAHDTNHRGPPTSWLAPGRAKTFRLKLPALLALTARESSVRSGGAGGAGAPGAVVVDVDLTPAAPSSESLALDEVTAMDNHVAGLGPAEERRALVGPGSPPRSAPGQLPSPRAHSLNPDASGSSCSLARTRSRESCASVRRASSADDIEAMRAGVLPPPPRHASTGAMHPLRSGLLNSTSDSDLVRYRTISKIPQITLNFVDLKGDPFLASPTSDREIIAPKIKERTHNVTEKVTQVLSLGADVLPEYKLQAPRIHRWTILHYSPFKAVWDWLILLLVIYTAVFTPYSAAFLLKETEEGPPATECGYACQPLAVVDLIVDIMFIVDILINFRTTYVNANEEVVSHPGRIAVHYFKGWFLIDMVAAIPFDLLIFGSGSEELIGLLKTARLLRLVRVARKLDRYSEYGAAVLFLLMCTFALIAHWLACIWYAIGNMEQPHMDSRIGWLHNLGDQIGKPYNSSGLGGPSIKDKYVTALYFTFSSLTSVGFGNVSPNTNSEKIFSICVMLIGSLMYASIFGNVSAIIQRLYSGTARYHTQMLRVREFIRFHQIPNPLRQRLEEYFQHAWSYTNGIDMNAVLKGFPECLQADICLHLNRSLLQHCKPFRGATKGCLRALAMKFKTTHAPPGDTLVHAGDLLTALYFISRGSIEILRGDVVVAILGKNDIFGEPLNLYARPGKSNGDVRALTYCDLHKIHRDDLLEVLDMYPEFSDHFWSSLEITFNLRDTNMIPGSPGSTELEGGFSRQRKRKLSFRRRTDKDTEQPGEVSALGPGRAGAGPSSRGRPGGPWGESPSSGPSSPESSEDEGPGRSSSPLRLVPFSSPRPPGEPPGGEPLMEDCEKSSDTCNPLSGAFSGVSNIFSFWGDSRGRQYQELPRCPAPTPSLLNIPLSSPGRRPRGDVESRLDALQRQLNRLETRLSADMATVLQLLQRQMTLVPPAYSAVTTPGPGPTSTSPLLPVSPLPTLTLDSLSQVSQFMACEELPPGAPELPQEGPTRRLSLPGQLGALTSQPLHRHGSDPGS

hERG (KCNH2) [17] = molecular target: T1, hERG (KCNH2); assay: Inhibition of human ERG at 30 uM by patch clamp assay
Homo sapiens [18] = organism: Homo sapiens; assay: Inhibition of sodium channel (unknown origin) at 10 uM under 1 and 4 Hz condition by patch clamp assay
Homo sapiens [19] = organism: Homo sapiens; assay: Inhibition of potassium channel (unknown origin) at 10 uM by patch clamp assay
Cytochrome P450 1A2 = molecular target: T2, Cytochrome P450 1A2 (Homo sapiens, UniProt P05177); assay: Inhibition of CYP1A2 (unknown origin); format: ADME
T2 sequence (P05177 whole entry): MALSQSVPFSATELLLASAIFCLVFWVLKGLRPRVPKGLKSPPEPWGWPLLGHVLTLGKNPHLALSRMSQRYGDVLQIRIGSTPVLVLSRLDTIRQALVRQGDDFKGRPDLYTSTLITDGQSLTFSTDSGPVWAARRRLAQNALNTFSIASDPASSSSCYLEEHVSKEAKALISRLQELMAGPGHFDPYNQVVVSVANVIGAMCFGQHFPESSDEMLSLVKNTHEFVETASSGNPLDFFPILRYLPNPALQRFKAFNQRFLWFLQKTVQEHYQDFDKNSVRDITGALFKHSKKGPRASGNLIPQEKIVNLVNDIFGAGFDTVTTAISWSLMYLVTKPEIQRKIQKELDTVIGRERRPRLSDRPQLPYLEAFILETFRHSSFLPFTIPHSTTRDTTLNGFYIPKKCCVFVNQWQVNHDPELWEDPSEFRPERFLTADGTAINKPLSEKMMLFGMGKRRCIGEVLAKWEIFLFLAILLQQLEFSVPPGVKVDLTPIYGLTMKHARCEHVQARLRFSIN

Cytochrome P450 2B6 = molecular target: T3, Cytochrome P450 2B6 (Homo sapiens, UniProt P20813); assay: Inhibition of CYP2B6 (unknown origin); format: ADME
T3 sequence (P20813 whole entry): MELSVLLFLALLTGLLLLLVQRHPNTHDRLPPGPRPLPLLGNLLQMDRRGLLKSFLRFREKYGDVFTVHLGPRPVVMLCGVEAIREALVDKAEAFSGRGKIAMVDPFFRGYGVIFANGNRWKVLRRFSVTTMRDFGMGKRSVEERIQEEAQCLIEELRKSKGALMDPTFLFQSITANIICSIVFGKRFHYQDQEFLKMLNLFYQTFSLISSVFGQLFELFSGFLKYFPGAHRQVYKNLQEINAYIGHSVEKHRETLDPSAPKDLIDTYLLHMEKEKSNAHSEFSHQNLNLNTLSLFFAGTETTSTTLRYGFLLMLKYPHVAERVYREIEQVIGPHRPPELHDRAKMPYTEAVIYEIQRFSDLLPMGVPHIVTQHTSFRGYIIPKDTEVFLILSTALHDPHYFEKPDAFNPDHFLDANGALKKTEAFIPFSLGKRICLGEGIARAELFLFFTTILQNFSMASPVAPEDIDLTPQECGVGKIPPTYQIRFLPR

Cytochrome P450 2C8 = molecular target: T4, Cytochrome P450 2C8 (Homo sapiens, UniProt P10632); assay: Inhibition of CYP2C8 (unknown origin); format: ADME
T4 sequence (P10632 whole entry): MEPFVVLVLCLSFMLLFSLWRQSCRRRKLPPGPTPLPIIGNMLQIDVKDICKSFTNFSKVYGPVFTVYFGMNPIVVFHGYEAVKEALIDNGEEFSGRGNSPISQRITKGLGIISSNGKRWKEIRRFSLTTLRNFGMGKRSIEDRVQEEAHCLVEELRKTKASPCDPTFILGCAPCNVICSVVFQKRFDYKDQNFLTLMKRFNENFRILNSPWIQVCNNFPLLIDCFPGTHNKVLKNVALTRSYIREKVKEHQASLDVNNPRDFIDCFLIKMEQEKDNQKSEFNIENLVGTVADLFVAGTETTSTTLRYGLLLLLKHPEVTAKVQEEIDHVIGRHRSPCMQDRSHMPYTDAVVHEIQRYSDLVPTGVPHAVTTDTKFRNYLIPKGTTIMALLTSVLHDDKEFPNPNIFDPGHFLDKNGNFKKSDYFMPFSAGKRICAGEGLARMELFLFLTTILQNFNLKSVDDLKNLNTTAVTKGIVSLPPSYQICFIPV

Cytochrome P450 2C9 = Cytochrome P450 2C9 (Homo sapiens, UniProt P11712); assay: Inhibition of CYP2C9 (unknown origin); format: ADME
Sequence of Cytochrome P450 2C9 (P11712 whole entry): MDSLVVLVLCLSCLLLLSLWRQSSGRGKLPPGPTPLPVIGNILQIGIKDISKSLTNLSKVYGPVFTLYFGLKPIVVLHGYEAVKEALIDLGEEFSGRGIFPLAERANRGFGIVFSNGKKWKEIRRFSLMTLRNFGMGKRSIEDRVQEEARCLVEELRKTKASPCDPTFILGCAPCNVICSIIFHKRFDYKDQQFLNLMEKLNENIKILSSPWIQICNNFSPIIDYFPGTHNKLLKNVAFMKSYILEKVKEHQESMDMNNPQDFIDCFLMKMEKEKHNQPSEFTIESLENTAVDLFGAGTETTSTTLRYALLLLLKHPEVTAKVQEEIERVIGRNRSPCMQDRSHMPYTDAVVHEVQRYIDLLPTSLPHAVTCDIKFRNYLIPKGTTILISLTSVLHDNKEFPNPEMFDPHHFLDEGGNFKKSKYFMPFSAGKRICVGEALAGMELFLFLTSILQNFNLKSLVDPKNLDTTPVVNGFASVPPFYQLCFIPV

Cytochrome P450 2C19 = Cytochrome P450 2C19 (Homo sapiens, UniProt P33261); assay: Inhibition of CYP2C19 (unknown origin); format: ADME
Sequence of Cytochrome P450 2C19 (P33261 whole entry): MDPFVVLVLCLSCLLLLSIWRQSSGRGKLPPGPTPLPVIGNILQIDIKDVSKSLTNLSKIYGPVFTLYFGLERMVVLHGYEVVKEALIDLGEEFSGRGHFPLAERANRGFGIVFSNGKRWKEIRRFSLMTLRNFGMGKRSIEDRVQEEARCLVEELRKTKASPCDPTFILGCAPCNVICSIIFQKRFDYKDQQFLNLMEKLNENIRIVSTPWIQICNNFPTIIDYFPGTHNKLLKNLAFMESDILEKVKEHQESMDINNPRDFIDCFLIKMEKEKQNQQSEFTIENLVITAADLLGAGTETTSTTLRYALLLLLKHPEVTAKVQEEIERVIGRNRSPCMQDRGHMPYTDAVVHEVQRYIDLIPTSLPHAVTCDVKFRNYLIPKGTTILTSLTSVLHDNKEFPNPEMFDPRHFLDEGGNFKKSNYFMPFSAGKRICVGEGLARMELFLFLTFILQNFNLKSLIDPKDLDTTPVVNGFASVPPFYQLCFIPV

Cytochrome P450 2D6 = Cytochrome P450 2D6 (Homo sapiens, UniProt P10635); assay: Inhibition of CYP2D6 (unknown origin); format: ADME
Sequence of Cytochrome P450 2D6 (P10635 whole entry): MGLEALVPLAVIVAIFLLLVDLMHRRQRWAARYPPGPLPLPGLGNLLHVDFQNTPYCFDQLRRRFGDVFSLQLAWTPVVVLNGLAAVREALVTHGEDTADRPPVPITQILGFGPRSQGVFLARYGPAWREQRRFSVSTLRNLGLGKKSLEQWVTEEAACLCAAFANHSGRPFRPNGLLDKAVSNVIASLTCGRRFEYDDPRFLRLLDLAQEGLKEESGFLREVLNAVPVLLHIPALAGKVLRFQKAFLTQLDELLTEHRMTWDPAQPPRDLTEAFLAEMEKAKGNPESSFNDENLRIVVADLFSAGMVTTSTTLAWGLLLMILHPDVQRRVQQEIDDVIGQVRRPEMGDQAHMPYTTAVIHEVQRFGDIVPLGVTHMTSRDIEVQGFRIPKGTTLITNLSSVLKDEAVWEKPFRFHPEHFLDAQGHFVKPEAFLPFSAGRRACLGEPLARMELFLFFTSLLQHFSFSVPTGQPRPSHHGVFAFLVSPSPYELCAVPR

Cytochrome P450 3A4 = Cytochrome P450 3A4 (Homo sapiens, UniProt P08684); assay: Inhibition of CYP3A4 (unknown origin); format: ADME
Sequence of Cytochrome P450 3A4 (P08684 whole entry): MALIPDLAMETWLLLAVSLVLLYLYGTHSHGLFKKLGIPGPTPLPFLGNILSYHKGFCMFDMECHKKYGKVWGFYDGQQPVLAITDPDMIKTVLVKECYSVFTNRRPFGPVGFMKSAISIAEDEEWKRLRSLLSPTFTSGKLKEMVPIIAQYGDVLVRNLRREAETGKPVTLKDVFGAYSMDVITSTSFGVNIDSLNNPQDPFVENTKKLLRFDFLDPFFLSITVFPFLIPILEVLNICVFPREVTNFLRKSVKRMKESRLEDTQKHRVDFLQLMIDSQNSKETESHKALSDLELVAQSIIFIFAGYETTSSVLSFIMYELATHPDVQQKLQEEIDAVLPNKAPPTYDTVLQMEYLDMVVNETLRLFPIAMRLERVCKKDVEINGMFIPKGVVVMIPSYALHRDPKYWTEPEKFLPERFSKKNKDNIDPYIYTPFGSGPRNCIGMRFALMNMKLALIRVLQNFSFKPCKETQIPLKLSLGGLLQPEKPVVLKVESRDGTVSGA

O=C(O)C1CN(Cc2ccc(-c3noc(-c4onc(-c5ccccn5)c4C(F)(F)F)n3)cc2)C1
Ratio EC50 [1]: 4100 | inhibition in vivo at 1 mg/kg (Rattus norvegicus [2]): 85% | Ratio (Plasma): 47 | pEC50 [3]: 9.15 | pEC50 [4]: 5.54 | concentration at 4 h [5]: 2510 nM | inhibition in vivo at 1 mg/kg (Rattus norvegicus [6]): 80% | concentration at 24 h [7]: 54 nM | inhibition in vivo at 0.3 mg/kg (Rattus norvegicus [8]): 50% | Ratio EC50 (CHO [9]): 3.2 | Ratio EC50 (CHO [10]): 3.2 | fraction unbound [11]: 0.005 | fraction unbound [12]: 0.006 | fraction unbound [13]: 0.024 | fraction unbound [14]: 0.274 | fraction unbound [15]: 0.065 | Activity (Salmonella typhimurium): Non-toxic | inhibition at 10 µM (hERG (KCNH2) [16]): 13% | inhibition at 30 µM (hERG (KCNH2) [17]): 34% | inhibition (Homo sapiens [18]): < 5% | inhibition (Homo sapiens [19]): 12% | pIC50 (Cytochrome P450 1A2): < 4.40 | pIC50 (Cytochrome P450 2B6): < 4.40 | pIC50 (Cytochrome P450 2C8): < 4.40 | pIC50 (Cytochrome P450 2C9): < 4.40 | pIC50 (Cytochrome P450 2C19): < 4.40 | pIC50 (Cytochrome P450 2D6): < 4.40 | pIC50 (Cytochrome P450 3A4): < 4.40
